# Assays:
# [1] = Half life in guinea pig at 40 mg/kg, administered via intratracheal insufflation by HPLC method; format: ADME, organism-based, Cavia porcellus; set-up: dose 40 mg/kg, route endotracheal; conditions: in vivo, inhaled or intranasal
# Procedure, shortened: (§1)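 Healthy male guinea pigs (463.86 ± 65.11 g), jugular vein cannulated 24 h before dosing; n = 6 or 7 per group. Dosing was i.v. solution 20 mg/kg, oral gavage of mixed micelle suspension (10% hydroxypropyl-β-cyclodextrin, 10% lecithin) 40 mg/kg, or intratracheal insufflation of porous dry powder at nominal 20, 40, 60 mg/kg. For insufflation, the delivered dose was taken by weighing the device before and after. Blood was drawn 0–24 h (to 32 h at 60 mg/kg) and plasma assayed by validated HPLC-UV (standards 0.20–50 µg/ml).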
# Cavia porcellus [2] = assay: AUC (0 to infinity) in guinea pig at 40 mg/kg, po by HPLC method; format: ADME, organism-based, Plasma; set-up: time infinity, dose 40 mg/kg, route oral; conditions: in vivo; procedure, shortened: as §1
# [3] = Chemical stability of the compound at 40 degC; format: physicochemical
# [4] = Tmax in guinea pig at 60 mg/kg, administered via intratracheal insufflation by HPLC method; format: ADME, organism-based, Cavia porcellus; set-up: dose 60 mg/kg, route endotracheal; conditions: in vivo, inhaled or intranasal; procedure, shortened: as §1
# Cavia porcellus [5] = assay: Bioavailability (0 to infinity) in guinea pig at 40 mg/kg, po by HPLC method; format: ADME, organism-based; conditions: in vivo; procedure, shortened: as §1
# [6] = AUC (0 to infinity) in guinea pig at 60 mg/kg, administered via intratracheal insufflation by HPLC method; format: ADME, organism-based, Cavia porcellus; set-up: time infinity, dose 60 mg/kg, route endotracheal; conditions: plasma, inhaled or intranasal; procedure, shortened: as §1
# [7] = Chemical stability of the compound after 12 months; format: physicochemical; conditions: 8766 h
# [8] = Elimination rate constant in guinea pig at 20 mg/kg, administered via intratracheal insufflation by HPLC method; format: ADME, organism-based, Cavia porcellus; set-up: dose 20 mg/kg, route endotracheal; conditions: in vivo, inhaled or intranasal; procedure, shortened: as §1
# [9] = Half life in po dosed monkey; format: ADME, organism-based, Macaca mulatta; conditions: rhesus monkey, in vivo
# [10] = Metabolic stability of the compound assessed as compound remaining in lung of guinea pig administered via intratracheal insufflation; format: ADME, tissue-based, Cavia porcellus; conditions: in vivo, inhaled_or_intranasal
# Procedure, shortened: (§2)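 After the last blood sample (32 h), the guinea pigs were euthanized by exsanguination. BAL fluid was collected with 5 ml sterile saline and centrifuged. The supernatant was assayed for drug by the plasma HPLC method, adapted for BAL fluid. Routes were i.v. 20 mg/kg, oral 40 mg/kg, or insufflated powder 20, 40, 60 mg/kg; n = 6 or 7.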
# [11] = Bioavailability in guinea pig at 20 mg/kg, administered via intratracheal insufflation by HPLC method; format: ADME, organism-based, Cavia porcellus; conditions: in vivo, inhaled or intranasal; procedure, shortened: as §1
# [12] = Metabolic stability of the compound assessed as compound remaining in lung of guinea pig at 40 mg/kg, po after 32 hrs; format: ADME, organism-based, Cavia porcellus; set-up: dose 40 mg/kg, route oral; conditions: in vivo; procedure, shortened: as §2
# [13] = Cmax in guinea pig at 20 mg/kg, administered via intratracheal insufflation by HPLC method; format: ADME, organism-based, Cavia porcellus; set-up: dose 20 mg/kg, route endotracheal; conditions: in vivo, inhaled or intranasal; procedure, shortened: as §1
# [14] = Cmax in guinea pig at 60 mg/kg, administered via intratracheal insufflation by HPLC method; format: ADME, organism-based, Cavia porcellus; set-up: dose 60 mg/kg, route endotracheal; conditions: in vivo, inhaled or intranasal; procedure, shortened: as §1
# [15] = system: Mycobacterium tuberculosis; assay: Antimicrobial activity against Mycobacterium tuberculosis; format: functional
# [16] = Mean residence time in guinea pig at 40 mg/kg, po by HPLC method; format: ADME, organism-based, Cavia porcellus; set-up: dose 40 mg/kg, route oral; conditions: in vivo; procedure, shortened: as §1
# [17] = Tmax in guinea pig at 20 mg/kg, administered via intratracheal insufflation by HPLC method; format: ADME, organism-based, Cavia porcellus; set-up: dose 20 mg/kg, route endotracheal; conditions: in vivo, inhaled or intranasal; procedure, shortened: as §1
# [18] = Cmax in guinea pig at 40 mg/kg, po by HPLC method; format: ADME, organism-based, Cavia porcellus; set-up: dose 40 mg/kg, route oral; conditions: in vivo; procedure, shortened: as §1
# [19] = Mean residence time in guinea pig at 60 mg/kg, administered via intratracheal insufflation by HPLC method; format: ADME, organism-based, Cavia porcellus; set-up: dose 60 mg/kg, route endotracheal; conditions: in vivo, inhaled or intranasal; procedure, shortened: as §1
# [20] = Half life in guinea pig at 60 mg/kg, administered via intratracheal insufflation by HPLC method; format: ADME, organism-based, Cavia porcellus; set-up: dose 60 mg/kg, route endotracheal; conditions: in vivo, inhaled or intranasal; procedure, shortened: as §1
# [21] = AUC (0 to infinity) in guinea pig at 40 mg/kg, administered via intratracheal insufflation by HPLC method; format: ADME, organism-based, Cavia porcellus; set-up: time infinity, dose 40 mg/kg, route endotracheal; conditions: plasma, inhaled or intranasal; procedure, shortened: as §1
# [22] = Chemical stability of the compound at 25 degC; format: physicochemical
# [23] = Chemical stability of the compound after 6 months; format: physicochemical; conditions: 4383 h
# [24] = Chemical stability of the compound at 4 degC; format: physicochemical
# [25] = Ratio of Cmax in mouse at 100 mg/kg, po to MIC for Mycobacterium tuberculosis; format: functional
# [26] = Mean residence time in guinea pig at 20 mg/kg, administered via intratracheal insufflation by HPLC method; format: ADME, organism-based, Cavia porcellus; set-up: dose 20 mg/kg, route endotracheal; conditions: in vivo, inhaled or intranasal; procedure, shortened: as §1
# [27] = Elimination rate constant in guinea pig at 40 mg/kg, po by HPLC method; format: ADME, organism-based, Cavia porcellus; set-up: dose 40 mg/kg, route oral; conditions: in vivo; procedure, shortened: as §1
# [28] = Bioavailability (0 to infinity) in guinea pig at 40 mg/kg, administered via intratracheal insufflation by HPLC method; format: ADME, organism-based, Cavia porcellus; conditions: in vivo, inhaled or intranasal; procedure, shortened: as §1
# [29] = Elimination rate constant in guinea pig at 20 mg/kg, iv by HPLC method; format: ADME, organism-based, Cavia porcellus; set-up: dose 20 mg/kg, route intravenous; conditions: in vivo; procedure, shortened: as §1
# [30] = Mean residence time in guinea pig at 20 mg/kg, iv by HPLC method; format: ADME, organism-based, Cavia porcellus; set-up: dose 20 mg/kg, route intravenous; conditions: in vivo; procedure, shortened: as §1
# Cavia porcellus [31] = assay: AUC (0 to infinity) in guinea pig at 20 mg/kg, iv by HPLC method; format: ADME, organism-based, Plasma; set-up: time infinity, dose 20 mg/kg, route intravenous; conditions: in vivo; procedure, shortened: as §1
# [32] = Metabolic stability of the compound assessed as compound remaining in lung of guinea pig at 20 mg/kg, iv after 32 hrs; format: ADME, organism-based, Cavia porcellus; set-up: dose 20 mg/kg, route intravenous; conditions: in vivo; procedure, shortened: as §2
# [33] = Half life in po dosed dog; format: ADME, organism-based, Canis lupus familiaris; conditions: in vivo
# [34] = Bioavailability in guinea pig at 40 mg/kg, administered via intratracheal insufflation by HPLC method; format: ADME, organism-based, Cavia porcellus; conditions: in vivo, inhaled or intranasal; procedure, shortened: as §1
# [35] = Cmax in guinea pig at 40 mg/kg, administered via intratracheal insufflation by HPLC method; format: ADME, organism-based, Cavia porcellus; set-up: dose 40 mg/kg, route endotracheal; conditions: in vivo, inhaled or intranasal; procedure, shortened: as §1
# [36] = Half life in guinea pig at 20 mg/kg, administered via intratracheal insufflation by HPLC method; format: ADME, organism-based, Cavia porcellus; set-up: dose 20 mg/kg, route endotracheal; conditions: in vivo, inhaled or intranasal; procedure, shortened: as §1
# [37] = Tmax in po dosed rat; format: ADME, organism-based; conditions: in vivo
# [38] = Cmax in guinea pig at 20 mg/kg, iv by HPLC method; format: ADME, organism-based, Cavia porcellus; set-up: dose 20 mg/kg, route intravenous; conditions: in vivo; procedure, shortened: as §1
# [39] = Elimination rate constant in guinea pig at 60 mg/kg, administered via intratracheal insufflation by HPLC method; format: ADME, organism-based, Cavia porcellus; set-up: dose 60 mg/kg, route endotracheal; conditions: in vivo, inhaled or intranasal; procedure, shortened: as §1
# [40] = Bioavailability in guinea pig at 60 mg/kg, administered via intratracheal insufflation by HPLC method; format: ADME, organism-based, Cavia porcellus; conditions: in vivo, inhaled or intranasal; procedure, shortened: as §1
# [41] = Elimination rate constant in guinea pig at 40 mg/kg, administered via intratracheal insufflation by HPLC method; format: ADME, organism-based, Cavia porcellus; set-up: dose 40 mg/kg, route endotracheal; conditions: in vivo, inhaled or intranasal; procedure, shortened: as §1
# [42] = Half life in guinea pig at 40 mg/kg, po by HPLC method; format: ADME, organism-based, Cavia porcellus; set-up: dose 40 mg/kg, route oral; conditions: in vivo; procedure, shortened: as §1
# [43] = Ratio of Cmax in guinea pig at 40 mg/kg, po to MIC for Mycobacterium tuberculosis; format: functional
# [44] = Bioavailability (0 to infinity) in guinea pig at 20 mg/kg, administered via intratracheal insufflation by HPLC method; format: ADME, organism-based, Cavia porcellus; conditions: in vivo, inhaled or intranasal; procedure, shortened: as §1
# [45] = Half life in guinea pig at 20 mg/kg, iv by HPLC method; format: ADME, organism-based, Cavia porcellus; set-up: dose 20 mg/kg, route intravenous; conditions: in vivo; procedure, shortened: as §1
# [46] = Mean residence time in guinea pig at 40 mg/kg, administered via intratracheal insufflation by HPLC method; format: ADME, organism-based, Cavia porcellus; set-up: dose 40 mg/kg, route endotracheal; conditions: in vivo, inhaled or intranasal; procedure, shortened: as §1
# [47] = AUC (0 to infinity) in guinea pig at 20 mg/kg, administered via intratracheal insufflation by HPLC method; format: ADME, organism-based, Cavia porcellus; set-up: time infinity, dose 20 mg/kg, route endotracheal; conditions: plasma, inhaled or intranasal; procedure, shortened: as §1
# [48] = Tmax in guinea pig at 40 mg/kg, administered via intratracheal insufflation by HPLC method; format: ADME, organism-based, Cavia porcellus; set-up: dose 40 mg/kg, route endotracheal; conditions: in vivo, inhaled or intranasal; procedure, shortened: as §1
# [49] = Tmax in guinea pig at 40 mg/kg, po by HPLC method; format: ADME, organism-based, Cavia porcellus; set-up: dose 40 mg/kg, route oral; conditions: in vivo; procedure, shortened: as §1
# [50] = Tmax in guinea pig at 20 mg/kg, iv by HPLC method; format: ADME, organism-based, Cavia porcellus; set-up: dose 20 mg/kg, route intravenous; conditions: in vivo; procedure, shortened: as §1
# [51] = Ratio of Cmax in guinea pig at 40 mg/kg, administered via intratracheal insufflation to MIC for Mycobacterium tuberculosis; format: functional; conditions: route endotracheal
# [52] = Tmax in po dosed monkey; format: ADME, organism-based, Macaca mulatta; conditions: rhesus monkey, in vivo
# [53] = Bioavailability (0 to infinity) in guinea pig at 60 mg/kg, administered via intratracheal insufflation by HPLC method; format: ADME, organism-based, Cavia porcellus; conditions: in vivo, inhaled or intranasal; procedure, shortened: as §1
smiles,measurement,setting,value
O=[N+]([O-])c1cn2c(n1)OC[C@@H](OCc1ccc(OC(F)(F)F)cc1)C2 [PRETOMANID],half-life,[1],4.38 h
same,AUC,Cavia porcellus [2],25770 ng·h/mL
same,Stability,[3],Stable
same,Tmax,[4],3.6 h
same,F,Cavia porcellus [5],0.56%
same,AUC(0-inf),[6],51000 ng·h/mL
same,Stability,[7],Stable
same,k el,[8],6.67e-05 s⁻¹
same,half-life,[9],2 h
same,Activity,[10],Dose-dependent effect
same,bioavailability,[11],2.11%
same,Stability,[12],Unstable
same,Cmax,[13],2010 ng/mL
same,Cmax,[14],4580 ng/mL
same,MIC,[15],0.015 µg/mL
same,MRT,[16],5.37 h
same,Tmax,[17],4.33 h
same,Cmax,[18],4140 ng/mL
same,MRT,[19],8.26 h
same,half-life,[20],5.91 h
same,AUC(0-inf),[21],32300 ng·h/mL
same,Stability,[22],Stable
same,Stability,[23],Unstable
same,Stability,[24],Stable
same,Ratio,[25],80
same,MRT,[26],5.17 h
same,k el,[27],8.33e-05 s⁻¹
same,bioavailability,[28],0.63%
same,k el,[29],0.000103 s⁻¹
same,MRT,[30],2.69 h
same,AUC,Cavia porcellus [31],26540 ng·h/mL
same,Stability,[32],Unstable
same,half-life,[33],1 h
same,bioavailability,[34],1.12%
same,Cmax,[35],3420 ng/mL
same,half-life,[36],2.83 h
same,Tmax,[37],6 h
same,Cmax,[38],9190 ng/mL
same,k el,[39],3.61e-05 s⁻¹
same,bioavailability,[40],0.74%
same,k el,[41],4.72e-05 s⁻¹
same,half-life,[42],2.43 h
same,Ratio,[43],14
same,bioavailability,[44],0.59%
same,half-life,[45],1.91 h
same,MRT,[46],7.52 h
same,AUC(0-inf),[47],14800 ng·h/mL
same,Tmax,[48],3.25 h
same,Tmax,[49],4 h
same,Tmax,[50],6.6 min
same,Ratio,[51],17
same,Tmax,[52],3.33 h
same,bioavailability,[53],0.62%
